Calls of active or inactive are those of the source.
Tests used:
[1] = organism: Canis familiaris; experiment: The maximum Percent change from control in the rate of rise of phase 0 of the action potential at 1 uM concentration on Canine Purkinje fibers.; parameters: species or system Canis lupus familiaris, Purkinje fiber; settings: dog
Summary of the method: (§1)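 Canine Purkinje fibers were held in oxygenated (95% O2–5% CO2) physiological saline, pH 7.35–7.40, at 36 ± 0.5 °C and paced at 1.0 Hz with 2-ms pulses at twice diastolic threshold. Intracellular microelectrodes (3 M KCl) recorded Vmax and APD95 simultaneously. After up to 1 h of stabilization, compounds were tested from 10^-8 to 10^-3 M with 30 min per concentration. One compound per fiber, with vehicle controls. For N ≥ 3, values are the mean with the range.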

[2] = organism: Canis familiaris; experiment: Maximum percent change in repolarization at 100 uM concentration on Canine Purkinje fibers.; value ranges from 14-20; format: functional, Canis lupus familiaris, Purkinje fiber
Summary of the method: (§2)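 Isolated canine Purkinje fibers were superfused with physiological saline gassed with 95% O2/5% CO2 (pH 7.35–7.40) at 36 ± 0.5 °C. Paced at 1.0 Hz with 2-ms pulses at twice diastolic threshold. After up to 1 h stabilization, compounds were tested over 10^-8 to 10^-3 M, 30 min per concentration, one compound per fiber, with vehicle controls. Intracellular microelectrodes (3 M KCl) recorded Vmax and APD95; maximum percent change from control is reported with its concentration.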

[3] = organism: Canis familiaris; experiment: Maximum percent change in functional refractory period (FRP) at 100 uM on Canine ventricular muscle fibre.; parameters: species or system Canis lupus familiaris, Muscle tissue
Summary of the method: (§3)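 Canine right ventricular papillary muscle strips were superfused at 36 ± 0.5 °C with saline gassed with 95% O2/5% CO2. Diastolic threshold was found with 2-ms stimuli at 4000 ms cycle length, then pacing at 4× threshold for 60 min equilibration. FRP was measured at 1000 ms cycle length by S1-S2 premature stimulus after every tenth S1. Conduction time came from a bipolar electrogram. Various compound concentrations were tested, one compound per strip, with vehicle controls. Percent change from control was taken at 10 µM, or the maximum change with its concentration; for N ≥ 3, mean with range.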

[4] = organism: Canis familiaris; experiment: Percent change from control in the rate of rise of phase 0 of the action potential at 10 uM concentration on Canine Purkinje fibers.; value ranges from 0-2; parameters: species or system Canis lupus familiaris, Purkinje fiber; settings: dog, in vitro
[5] = organism: Canis familiaris; experiment: Maximum percent change in conduction time (CT) at 1 uM concentration tested on Canine ventricular muscle fibre; format: functional, Canis lupus familiaris, Muscle tissue; summary of the method: as §3
[6] = organism: Canis familiaris; experiment: The maximum Percent change from control in the rate of rise of phase 0 of the action potential at 100 uM concentration on Canine Purkinje fibers.; parameters: species or system Canis lupus familiaris, Purkinje fiber; settings: dog; summary of the method: as §1
[7] = organism: Canis familiaris; experiment: The maximum percent change in action potential (Vmax ) at concentration observed (0.1 uM ) was tested on Canine Purkinje fibers.; parameters: species or system Canis lupus familiaris, Purkinje fiber; settings: dog, in vitro; summary of the method: as §1
[8] = organism: Canis familiaris; experiment: Percent change from control in the functional refractory period (FRP) at 10 uM conc. on Canine ventricular muscle fibre.; value ranges from 11-23; parameters: species or system Canis lupus familiaris, Muscle tissue; summary of the method: as §3
[9] = organism: Canis familiaris; experiment: Maximum percent change in conduction time (CT) at 100 uM concentration tested on Canine ventricular muscle fibre; format: functional, Canis lupus familiaris, Muscle tissue; summary of the method: as §3
[10] = organism: Canis familiaris; experiment: Maximum percent change in conduction time (CT) at 0.1 uM concentration tested on Canine ventricular muscle fibre; format: functional, Canis lupus familiaris, Muscle tissue; summary of the method: as §3
[11] = organism: Canis familiaris; experiment: Maximum percent change in functional refractory period (FRP) at 10 uM on Canine ventricular muscle fibre.; parameters: species or system Canis lupus familiaris, Muscle tissue; summary of the method: as §3
[12] = organism: Canis familiaris; experiment: Percent change in repolarization at 10 Purkinje fibers; value ranges from -3.0-7.0.; format: functional, Canis lupus familiaris, Purkinje fiber; summary of the method: as §1
[13] = organism: Canis familiaris; experiment: Percent change from control in conduction time (CT) at 10 uM concentration tested on Canine ventricular muscle fibre.; value ranges from -11.0-0; format: functional, Canis lupus familiaris, Muscle tissue; summary of the method: as §3
[14] = organism: Canis familiaris; experiment: Percent change from control in conduction time (CT) at 10 uM concentration tested on Canine ventricular muscle fibre.; M is minimal(<10% change in CT); format: functional; settings: Canis lupus familiaris, Muscle tissue; summary of the method: as §3
[15] = organism: Canis familiaris; experiment: Percent change from control in the functional refractory period (FRP) at 10 uM conc. on Canine ventricular muscle fibre.; parameters: species or system Canis lupus familiaris, Muscle tissue; summary of the method: as §3
[16] = organism: Canis familiaris; experiment: Maximum Percent change from control in the rate of rise of phase 0 of the action potential at 100 uM concentration on Canine Purkinje fibers.; settings: dog, in vitro
[17] = organism: Canis familiaris; experiment: Percent change from control in the rate of rise of phase 0 of the action potential at 10 uM concentration on Canine Purkinje fibers.; parameters: species or system Canis lupus familiaris, Purkinje fiber; settings: dog, in vitro
[18] = organism: Canis familiaris; experiment: Maximum percent change in repolarization at 100 uM concentration on Canine Purkinje fibers.; format: functional, Canis lupus familiaris, Purkinje fiber; summary of the method: as §2
[19] = organism: Cavia porcellus; experiment: Concentration of compound which gives a 20% decrease in contractile force was tested on papillary muscle of guinea pig, activity was expressed as EC-20.; format: functional; settings: Muscle tissue
Summary of the method: (§4)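 Contractile force measured in an isolated cardiac muscle preparation. Value is the concentration giving a 20% decrease in force of contraction. NR marks that this decrease was not reached. Values come from individual experiments; for N ≥ 3, the mean is given with the range.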

[20] = organism: Canis familiaris; experiment: Percent change in repolarization at 10 Purkinje fibers.; format: functional, Canis lupus familiaris, Purkinje fiber; summary of the method: as §1
[21] = organism: Canis familiaris; experiment: Maximum Percent change from control in the rate of rise of phase 0 of the action potential at 10 uM concentration on Canine Purkinje fibers.; format: functional, Canis lupus familiaris, Purkinje fiber; settings: dog, in vitro; summary of the method: as §2
[22] = organism: Canis familiaris; experiment: Maximum percent change in functional refractory period (FRP) at 1 uM on Canine ventricular muscle fibre.; parameters: species or system Canis lupus familiaris, Muscle tissue; summary of the method: as §3
[23] = organism: Canis familiaris; experiment: Maximum Percent change from control in the rate of rise of phase 0 of the action potential at 30 uM concentration on Canine Purkinje fibers.; parameters: species or system Canis lupus familiaris, Purkinje fiber; settings: dog, in vitro; summary of the method: as §2
[24] = organism: Canis familiaris; experiment: Percent change in repolarization at 10 Purkinje fibers.; value ranges from 5-16; format: functional, Canis lupus familiaris, Purkinje fiber; summary of the method: as §1
[25] = organism: Canis familiaris; experiment: Maximum percent change in repolarization at 10 uM concentration on Canine Purkinje fibers.; format: functional, Canis lupus familiaris, Purkinje fiber; summary of the method: as §2
[26] = organism: Cavia porcellus; experiment: Concentration of compound which gives a 20% decrease in contractile force was tested from individual experiments on papillary muscle of guinea pig, activity was expressed as EC-20.; format: functional; settings: Muscle tissue; summary of the method: as §4
[27] = organism: Canis familiaris; experiment: Percent change from control in conduction time (CT) at uM concentration tested on Canine ventricular muscle fibre.; M is minimal(<10% change in CT); format: functional; settings: Canis lupus familiaris; Muscle tissue; summary of the method: as §3
[28] = organism: Canis familiaris; experiment: Percent change from control in conduction time (CT) at 10 uM concentration tested on Canine ventricular muscle fibre.; value ranges from -12 - -5; format: functional, Canis lupus familiaris, Muscle tissue; summary of the method: as §3
[29] = organism: Canis familiaris; experiment: Maximum percent change in functional refractory period(FRP) of compound (10 uM) was tested from individual experiment on Canine ventricular muscle fibre.; parameters: species or system Canis lupus familiaris, Muscle tissue; summary of the method: as §3
[30] = Maximum Percent change from control in the rate of rise of phase 0 of the action potential at 100 Purkinje fibers.; format: tissue-based, Purkinje fiber; summary of the method: as §2
[31] = organism: Canis familiaris; experiment: Percent change from control in the rate of rise of phase 0 of the action potential at 10 uM concentration on Canine Purkinje fibers.; value ranges from -21- -37; format: organism-based, Canis lupus familiaris, Purkinje fiber; settings: dog, in vitro
[32] = organism: Canis familiaris; experiment: Maximum percent change in conduction time (CT) at 10 uM concentration tested on Canine ventricular muscle fibre; value ranges from -12 - -5; format: functional, Canis lupus familiaris, Muscle tissue; summary of the method: as §3
[33] = organism: Canis familiaris; experiment: Percent change from control in the functional refractory period (FRP) at 10 uM conc. on Canine ventricular muscle fibre.; value ranges from -1-20; parameters: species or system Canis lupus familiaris, Muscle tissue; summary of the method: as §3
[34] = organism: Canis familiaris; experiment: Maximum percent change in repolarization at 30 uM concentration on Canine Purkinje fibers.; format: functional, Canis lupus familiaris, Purkinje fiber; summary of the method: as §2
[35] = organism: Canis familiaris; experiment: Percent change in repolarization at 10 Purkinje fibers; value ranges from -11- -25.; format: functional, Canis lupus familiaris, Purkinje fiber; summary of the method: as §1
[36] = organism: Canis familiaris; experiment: Maximum Percent change from control in the rate of rise of phase 0 of the action potential at 100 uM concentration on Canine Purkinje fibers.; format: Canis lupus familiaris, Purkinje fiber; settings: dog, in vitro; summary of the method: as §2
[37] = organism: Canis familiaris; experiment: Maximum percent change in repolarization at 0.1 uM concentration on Canine Purkinje fibers.; format: functional, Canis lupus familiaris, Purkinje fiber; summary of the method: as §2
[38] = organism: Canis familiaris; experiment: Percent change from control in conduction time (CT) at 10 uM concentration tested on Canine ventricular muscle fibre.; format: functional, Canis lupus familiaris, Muscle tissue; summary of the method: as §3
[39] = organism: Cavia porcellus; experiment: Concentration of compound which gives a 20% decrease in contractile force was tested on papillary muscle of guinea pig, activity was expressed as EC-20; N.R. is not reached.; format: functional; settings: Muscle tissue; summary of the method: as §4
[40] = organism: Canis familiaris; experiment: Maximum Percent change from control in the rate of rise of phase 0 of the action potential at 1 uM concentration on Canine Purkinje fibers.; parameters: species or system Canis lupus familiaris, Purkinje fiber; summary of the method: as §2
[41] = organism: Canis familiaris; experiment: Percent change in repolarization at 10 Purkinje fibers.; value ranges from 1-4; format: functional, Canis lupus familiaris, Purkinje fiber; summary of the method: as §1

## CCN(CC)CCNC(=O)c1ccc(NC(C)=O)cc1 [ACECAINIDE]
[1]
  Vmax: 2%
[2]
  APD95: 16.3%
[3]
  FRP: 31%
[4]
  Vmax: 1%
[5]
  CT: -9%
[6]
  Vmax: 5%
[7]
  Vmax: 6%
[8]
  FRP: 16.8%
[9]
  CT: 6%
[10]
  CT: -11%
[11]
  FRP: 23%
[12]
  APD95: 3%
[13]
  CT: -9.7%

## CCN(CC)CCNC(=O)c1cc(Cl)c(N)cc1OC [METOCLOPRAMIDE]
[3]
  FRP: 33%
[14]
  CT: inactive
[15]
  FRP: 17%
[9]
  CT: 17%
[16]
  Vmax: -25%
[17]
  Vmax: -3%
[18]
  APD95: -17%
[19]
  EC20: 10 µM
[20]
  APD95: 1%

## CCN(CC)CCCNC(=O)c1cc2ccccc2[nH]1
[21]
  Vmax: -13%
[22]
  FRP: 5%
[23]
  Vmax: -13%
[24]
  APD95: 9.6%
[25]
  APD95: 16%
[15]
  FRP: 5%
[26]
  EC20: 26 µM
[9]
  CT: -11%
[17]
  Vmax: -7%
[18]
  APD95: -14%
[27]
  CT: Minimal

## CCN(CC)CCCNC(=O)c1cc2cccc(OCc3ccccc3)c2[nH]1
[21]
  Vmax: -33%
[28]
  CT: -4%
[29]
  FRP: 20%
[3]
  FRP: 7%
[30]
  Vmax: -79%
[23]
  Vmax: -56%
[25]
  APD95: -11%
[31]
  Vmax: -30.3%
[32]
  CT: -4%
[18]
  APD95: 18%
[33]
  FRP: 8%
[34]
  APD95: -38%
[19]
  EC20: 8 µM
[35]
  APD95: -16.3%

## CCN(CC)CCNC(=O)c1c(O)cc(C)nc1C
[36]
  Vmax: -7%
[37]
  APD95: 5%
[3]
  FRP: 26%
[23]
  Vmax: -12%
[38]
  CT: -5%
[39]
  EC20: Not reached
[5]
  CT: -5%
[25]
  APD95: 4%
[15]
  FRP: 21%
[40]
  Vmax: -5%
[9]
  CT: -16%
[17]
  Vmax: 0.3%
[41]
  APD95: 3%
[18]
  APD95: 4%

Reference: ChEMBL document CHEMBL1124429, “Heterocyclic analogues of benzamide antiarrhythmic agents” (J Med Chem, 1989)
